Each block holds one compound with its values, some of them ahead of it. Calls of active or inactive are those of the source.
Key:
[1] = molecular target: T1, Glycogen synthase kinase-3 beta (Homo sapiens, UniProt P49841); experiment: Inhibition of GSK3beta (unknown origin) at 10 uM using GS-2 peptide substrate incubated for 30 mins by kinase-Glo luminescent assay
In short: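 Human recombinant GSK-3β, 20 ng, in 50 mM HEPES pH 7.5 with 1 mM EDTA, 1 mM EGTA and Mg acetate. Substrate prephosphorylated GS-2 peptide 25 µM with 1 µM ATP; DMSO ≤1%. Incubated 30 min at 30 °C, then Kinase-Glo luminescence read after 10 min. Activity scaled between no-inhibitor and full-inhibition reference controls.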
Target sequence in this assay (P49841 whole entry, looked up): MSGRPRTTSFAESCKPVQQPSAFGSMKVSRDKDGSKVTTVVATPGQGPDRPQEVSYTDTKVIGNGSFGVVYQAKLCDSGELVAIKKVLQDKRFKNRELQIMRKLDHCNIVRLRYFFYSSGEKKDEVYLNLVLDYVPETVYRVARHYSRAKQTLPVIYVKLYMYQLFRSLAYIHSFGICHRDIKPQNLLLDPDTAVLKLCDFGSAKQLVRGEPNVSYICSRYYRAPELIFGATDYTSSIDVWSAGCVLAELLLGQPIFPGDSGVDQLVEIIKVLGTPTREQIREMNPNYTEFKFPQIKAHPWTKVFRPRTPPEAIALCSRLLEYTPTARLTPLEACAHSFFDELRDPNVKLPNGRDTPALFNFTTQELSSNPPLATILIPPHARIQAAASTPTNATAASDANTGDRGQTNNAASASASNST

[2] = molecular target: T1, Glycogen synthase kinase-3 beta; experiment: Inhibition of GSK3beta (unknown origin) using GS-2 peptide substrate incubated for 30 mins by kinase-Glo luminescent assay
In short: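 Human recombinant GSK-3β, 20 ng, in 50 mM HEPES pH 7.5 with 1 mM EDTA, 1 mM EGTA and Mg acetate. Incubated 30 min at 30 °C, then Kinase-Glo luminescence read after 10 min. Activity scaled between no-inhibitor and full-inhibition reference controls.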
Target sequence in this assay (P49841 whole entry): as the sequence (P49841 whole entry, looked up) above

[3] = molecular target: T1, Glycogen synthase kinase-3 beta; experiment: Competitive inhibition of GSK3beta (unknown origin) at 10 uM using fixed level of GS-2 peptide substrate and varying ATP levels incubated for 30 mins by kinase-Glo luminescent assay
In short: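 Human recombinant GSK-3β, 20 ng per reaction, in HEPES pH 7.5 buffer with EDTA, EGTA and Mg acetate. GS-2 prephosphorylated peptide held at 25 µM; ATP varied from 1 to 50 µM along with inhibitor level. 30 min at 30 °C, then Kinase-Glo luminescence read after 10 min. Lineweaver–Burk double-reciprocal analysis; means of two experiments, each run in triplicate.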
Target sequence in this assay (P49841 whole entry, looked up): as above

[4] = molecular target: T1, Glycogen synthase kinase-3 beta; experiment: Inhibition of okadaic acid-induced GSK-3beta-mediated tau hyperphosphorylation in human SH-SY5Y cells assessed as increase in cell viability pre-incubated for 1 hr before okadaic acid stimulation for 24 hrs by MTT assay; type: cell-based
In short: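 SH-SY5Y cells grown in DMEM with 10% FBS, seeded at 60000 per well and used 48 h later. Compound given 1 h before 30nM okadaic acid, then 24 h incubation. Viability by MTT, 0.5mg/mL for at least 4 h, formazan dissolved in DMSO, absorbance at 595 nm. Expressed relative to control (=100); n=6 from three independent experiments.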
Target sequence in this assay (P49841 whole entry, looked up): as above

[5] = test system: Cerebellar granule neurone; experiment: Neurotoxicity in rat primary cerebellar granule neurons assessed as reduction in cell viability at 50 uM incubated for 24 hrs by MTT assay; type: toxicity
In short: (§1)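 Cerebellar granule neurons from 7-day-old rat pups, plated on poly-L-lysine at 3 × 10^5 cells/well in BME with FBS and 25 mM KCl. Cytosine arabinoside 10 µM added at 16 h. At 7 days in vitro, switched to serum-free BME with 25 mM KCl and treated 24 h at 0, 5, 25 or 50 µM. MTT 0.1 mg/mL for 20 min at 37 °C, A570. Mean ± SE of ≥3 experiments in triplicate, as % of control.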

[6] = Inhibition of AcPHF6 peptide aggregation in pH 7.4 phosphate buffer at 10 uM by atomic force microscopy
In short: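 AcPHF6 500 µM in water diluted to 50 µM in 50 mM phosphate pH 7.4, ±10 µM compound, no ThT. Incubated 80 min at 25 °C with 10 s shaking at 400 rpm each minute. Ultrafiltered (30 kDa cut-off), buffer exchanged to water, and the retained high-MW fraction adsorbed on mica. Imaged by PeakForce tapping-mode AFM.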

[7] = test system: Cerebellar granule neurone; experiment: Neurotoxicity in rat primary cerebellar granule neurons assessed as reduction in cell viability at 5 to 25 uM incubated for 24 hrs by MTT assay; type: toxicity; in short: as §1
[8] = Permeability in pH 7.4 PBS incubated for 2.5 hrs by PAMPA-BBB assay; type: ADME; conditions: read-out: permeability
In short: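 PAMPA-BBB: donor filter coated with porcine brain lipid in dodecane (20 mg/mL). Compounds in PBS pH 7.4/EtOH 70:30, acceptor filled with the same. Sandwich incubated 2.5 h at 25 °C, then donor and acceptor concentrations measured by UV at 3–5 wavelengths, 3 wells, two runs. Ten reference drugs included for validation.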

[9] = molecular target: CDC7/DBF4 (Cell division cycle 7-related protein kinase/Activator of S phase kinase) (Homo sapiens) (UniProt Q9UBU7+O00311); experiment: Inhibition of CDC7/Dbf4 (unknown origin) at 10 uM incubated for 60 mins by Kinase-Glo assay; type: protein-complex assay; conditions: in the assay text read “ADP-Glo assay” for “Kinase-Glo assay”
CDC7/DBF4 (Cell division cycle 7-related protein kinase/Activator of S phase kinase) (Homo sapiens), sequence (O00311 whole entry, looked up): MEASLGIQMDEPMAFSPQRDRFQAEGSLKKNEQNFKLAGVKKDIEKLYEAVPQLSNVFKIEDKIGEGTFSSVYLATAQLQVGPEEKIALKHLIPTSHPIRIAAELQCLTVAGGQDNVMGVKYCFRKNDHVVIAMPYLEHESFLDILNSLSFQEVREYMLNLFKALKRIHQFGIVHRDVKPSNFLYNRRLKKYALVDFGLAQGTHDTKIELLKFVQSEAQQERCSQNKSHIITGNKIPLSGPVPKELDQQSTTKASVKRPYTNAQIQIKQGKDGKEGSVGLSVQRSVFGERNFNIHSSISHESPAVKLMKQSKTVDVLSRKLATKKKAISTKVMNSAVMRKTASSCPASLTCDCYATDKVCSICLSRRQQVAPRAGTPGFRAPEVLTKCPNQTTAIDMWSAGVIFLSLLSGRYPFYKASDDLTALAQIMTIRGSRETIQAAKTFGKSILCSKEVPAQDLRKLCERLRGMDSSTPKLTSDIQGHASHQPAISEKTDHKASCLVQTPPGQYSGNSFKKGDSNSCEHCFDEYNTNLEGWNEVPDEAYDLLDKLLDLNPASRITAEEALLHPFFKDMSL
CDC7/DBF4 (Cell division cycle 7-related protein kinase/Activator of S phase kinase) (Homo sapiens), sequence (Q9UBU7 whole entry, looked up): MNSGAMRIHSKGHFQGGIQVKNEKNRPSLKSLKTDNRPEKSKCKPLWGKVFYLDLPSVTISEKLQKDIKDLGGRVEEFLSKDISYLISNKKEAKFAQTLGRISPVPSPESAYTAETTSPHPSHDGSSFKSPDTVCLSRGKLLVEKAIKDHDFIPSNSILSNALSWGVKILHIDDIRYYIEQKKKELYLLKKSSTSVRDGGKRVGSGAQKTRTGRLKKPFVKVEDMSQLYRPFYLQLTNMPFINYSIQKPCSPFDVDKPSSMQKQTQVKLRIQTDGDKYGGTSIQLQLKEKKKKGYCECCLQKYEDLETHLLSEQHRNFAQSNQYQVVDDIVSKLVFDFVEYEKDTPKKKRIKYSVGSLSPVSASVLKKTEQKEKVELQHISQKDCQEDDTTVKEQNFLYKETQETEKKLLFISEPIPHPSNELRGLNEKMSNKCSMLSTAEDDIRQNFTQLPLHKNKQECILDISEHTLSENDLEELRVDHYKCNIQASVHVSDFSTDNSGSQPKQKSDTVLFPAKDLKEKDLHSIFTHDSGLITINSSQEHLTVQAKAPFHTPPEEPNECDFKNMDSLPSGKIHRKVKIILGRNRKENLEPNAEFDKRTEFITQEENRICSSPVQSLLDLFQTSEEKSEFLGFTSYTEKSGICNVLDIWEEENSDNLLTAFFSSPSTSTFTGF
In short: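 CDC7/DBF4 enzyme, 25 ng/well, with 10 µM ATP (final) and PDKtide substrate. Incubated 60 min at room temperature. ADP-Glo reagent added for 40 min, then detection reagent for 30 min, and luminescence read. Inhibition calculated relative to the no-inhibitor maximum.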

[10] = Hepatotoxicity in human HepG2 cells assessed as reduction in cell viability at 5 to 50 uM incubated for 24 hrs by MTT assay; type: toxicity, cell-based; conditions: hepg2, 24 h
In short: (§2)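 HepG2 cells grown in DMEM with 10% FBS at 37 °C, 5% CO2, seeded at 0.5 × 10^5 cells/well and left 24 h. Exposed in serum-free DMEM for 24 h (concentrations listed as 0, 10, 25, 50 µM; elsewhere 0, 5, 25, 50 µM). MTT 0.1 mg/mL for 10 min at 37 °C in the dark. Formazan dissolved in Tris/Triton X-100, A570. Mean ± SE of ≥3 experiments in triplicate; reported as % of control.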

[11] = molecular target: T1, Glycogen synthase kinase-3 beta; experiment: Inhibition of GSK3beta (unknown origin) at 10 uM
In short: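 Human recombinant GSK-3β (20 ng) with 25 µM GS-2 prephosphorylated peptide and 1 µM ATP in 50 mM HEPES pH 7.5, 1 mM EDTA, 1 mM EGTA, Mg acetate. DMSO at most 1%. 30 min at 30 °C; reaction stopped with Kinase-Glo, luminescence read after 10 min. Activity scaled between no inhibitor and full inhibition by a reference inhibitor.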
Target sequence in this assay (P49841 whole entry, looked up): as the sequence (P49841 whole entry, looked up) above

[12] = molecular target: Casein kinase I isoform delta (Homo sapiens) (UniProt P48730); experiment: Inhibition of human recombinant CK1delta at 10 uM incubated for 60 mins by Kinase-Glo assay
Casein kinase I isoform delta (Homo sapiens), sequence (P48730 whole entry, looked up, canonical isoform): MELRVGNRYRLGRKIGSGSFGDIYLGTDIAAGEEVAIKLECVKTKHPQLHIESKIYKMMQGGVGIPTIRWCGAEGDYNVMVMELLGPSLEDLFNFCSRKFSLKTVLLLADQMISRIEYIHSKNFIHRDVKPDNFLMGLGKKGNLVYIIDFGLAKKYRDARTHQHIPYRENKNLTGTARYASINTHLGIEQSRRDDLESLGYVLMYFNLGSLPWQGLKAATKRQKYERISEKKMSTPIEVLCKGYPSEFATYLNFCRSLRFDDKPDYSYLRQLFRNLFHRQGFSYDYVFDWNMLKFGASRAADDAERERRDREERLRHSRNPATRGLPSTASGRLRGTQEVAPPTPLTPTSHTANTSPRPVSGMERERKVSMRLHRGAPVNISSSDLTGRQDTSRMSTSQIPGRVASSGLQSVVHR
In short: (§3)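 Human recombinant CK1δ or CK1ε, 16 ng, in 50 mM HEPES pH 7.5 with 10 mM MgCl2, 1 mM EGTA and Brij-35. Substrate 0.1% casein with 4 µM ATP; compound diluted to 10 µM before addition, DMSO ≤1%. Incubated 60 min at 30 °C, then Kinase-Glo luminescence read. Inhibition relative to no-inhibitor activity; mean of two experiments.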

[13] = molecular target: T1, Glycogen synthase kinase-3 beta; experiment: Inhibition of GSK3beta (unknown origin) pre-incubated for 30 mins followed by ULight-GS (Ser641/pSer657) peptide substrate addition and measured after 1 hr by TR-FRET assay
Target sequence in this assay (P49841 whole entry): as the sequence (P49841 whole entry, looked up) above

[14] = Inhibition of AcPHF6 peptide aggregation in pH 7.4 phosphate buffer at 20 uM by CD Spectroscopy
[15] = molecular target: Casein kinase I isoform epsilon (Homo sapiens) (UniProt P49674); experiment: Inhibition of human recombinant CK1epsilon at 10 uM incubated for 60 mins by Kinase-Glo assay; in short: as §3
Casein kinase I isoform epsilon (Homo sapiens), sequence (P49674 whole entry, looked up, canonical isoform): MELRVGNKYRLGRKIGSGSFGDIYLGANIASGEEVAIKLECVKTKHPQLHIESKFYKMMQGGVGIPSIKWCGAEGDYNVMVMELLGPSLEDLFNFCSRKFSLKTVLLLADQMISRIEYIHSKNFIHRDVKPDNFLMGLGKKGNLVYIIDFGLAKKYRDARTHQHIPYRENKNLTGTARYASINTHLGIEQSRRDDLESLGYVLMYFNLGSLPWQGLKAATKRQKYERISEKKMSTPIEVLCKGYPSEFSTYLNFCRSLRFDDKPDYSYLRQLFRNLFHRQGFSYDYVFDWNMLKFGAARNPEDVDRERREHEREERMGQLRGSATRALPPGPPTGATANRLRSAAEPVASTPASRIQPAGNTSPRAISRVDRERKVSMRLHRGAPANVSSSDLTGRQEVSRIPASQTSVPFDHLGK

[16] = Hepatotoxicity in human HepG2 cells assessed as reduction in cell viability incubated for 24 hrs by MTT assay; type: toxicity, cell-based; conditions: hepg2, 24 h; in short: as §2
[17] = test system: Cerebellar granule neurone; experiment: Neurotoxicity in rat primary cerebellar granule neurons assessed as reduction in cell viability at 5 uM incubated for 24 hrs by MTT assay; type: toxicity; in short: as §1

inhibition [1]: < 50%
IC50 [2]: > 10 µM
SMILES: Cn1c(/C=C2\SC(=O)NC2=O)nc2ccccc21

inhibition [1]: > 50%
SMILES: COc1cc(/C=C2\SC(=O)NC2=O)ccc1O

inhibition [1]: > 50%
IC50 [2]: 3.55 µM
SMILES: COc1ccc2nc(Cl)c(/C=C3\SC(=O)NC3=O)cc2c1

inhibition [3]: Active
inhibition [6]: Active
inhibition [1]: > 50%
Papp at 2.5 h [8]: > 3.07 ×10⁻⁶ cm/s
inhibition [9]: inactive
inhibition [11]: 95%
IC50 [2]: 4.93 µM
inhibition [12]: inactive
IC50 [13]: 21 µM
inhibition [14]: Active
inhibition [15]: inactive
SMILES: O=C1NC(=O)/C(=C/c2c[nH]c3ccccc23)S1
inhibition [4]: Active
Activity [5]: Toxic
Activity [7]: Non-Toxic
Activity [10]: Non-Toxic

inhibition [1]: > 50%
IC50 [2]: 7.08 µM
SMILES: COc1ccc(/C=C2\SC(=O)NC2=O)c(O)c1

inhibition [1]: > 50%
IC50 [2]: 8.99 µM
SMILES: O=C1NC(=O)/C(=C/c2ccc(O)cc2)S1

inhibition [1]: < 50%
IC50 [2]: > 10 µM
SMILES: O=C1NC(=O)/C(=C/c2ccc3ccccc3c2)S1

inhibition [1]: < 50%
IC50 [2]: > 10 µM
SMILES: O=C1NC(=O)/C(=C/c2ccccc2F)S1

inhibition [1]: < 50%
IC50 [2]: > 10 µM
SMILES: COc1ccc2[nH]cc(/C=C3\SC(=O)NC3=O)c2c1

inhibition [1]: > 50%
Papp at 2.5 h [8]: > 3.07 ×10⁻⁶ cm/s
IC50 [2]: 9.22 µM
SMILES: CN(C)c1ccccc1/C=C1\SC(=O)NC1=O
Activity [16]: Dose-dependent effect
Activity [17]: Toxic

IC50 [2]: > 10 µM
SMILES: O=C1NC(=O)/C(=C/c2cccc(F)c2)S1

inhibition [1]: > 50%
Papp at 2.5 h [8]: > 3.07 ×10⁻⁶ cm/s
IC50 [2]: 8.54 µM
SMILES: CN(C)c1cccc(/C=C2\SC(=O)NC2=O)c1
Activity [16]: Dose-dependent effect
Activity [17]: Toxic

inhibition [1]: < 50%
IC50 [2]: > 10 µM
SMILES: O=C1NC(=O)/C(=C/c2ccccc2O)S1

inhibition [1]: > 50%
IC50 [2]: 6.13 µM
SMILES: O=C1NC(=O)/C(=C/c2cc3ccccc3nc2Cl)S1

inhibition [1]: > 50%
IC50 [2]: 9.22 µM
SMILES: O=C1NC(=O)/C(=C/c2ccc(O)c([N+](=O)[O-])c2)S1

inhibition [1]: < 50%
IC50 [2]: > 10 µM
SMILES: O=C1NC(=O)/C(=C/c2ccc(F)cc2)S1

inhibition [1]: < 50%
IC50 [2]: > 10 µM
SMILES: O=C1NC(=O)/C(=C/c2cccc(O)c2)S1

More lines, now with the values behind:

SMILES: O=C1NC(=O)/C(=C/C=C/c2ccccc2)S1
inhibition [1]: < 50%
IC50 [2]: > 10 µM

SMILES: CN(C)c1ccc(/C=C/C=C2\SC(=O)NC2=O)cc1
inhibition [1]: < 50%
IC50 [2]: > 10 µM

SMILES: COc1cc(/C=C2\SC(=O)NC2=O)cc2c1OCO2
inhibition [1]: < 50%
IC50 [2]: > 10 µM

SMILES: O=C1NC(=O)/C(=C/c2ccccc2)S1
inhibition [1]: < 50%
IC50 [2]: > 10 µM

SMILES: O=C1NC(=O)/C(=C/c2ccncc2)S1
inhibition [1]: > 50%
IC50 [2]: 1.42 µM

SMILES: O=C1NC(=O)/C(=C/c2cc3ccccc3o2)S1
inhibition [1]: < 50%
IC50 [2]: > 10 µM

SMILES: O=C1NC(=O)/C(=C/c2ccc(-c3ccccc3)cc2)S1
inhibition [1]: < 50%
IC50 [2]: > 10 µM

SMILES: O=C1NC(=O)/C(=C/c2ccccc2OCc2ccccc2)S1
inhibition [1]: < 50%
IC50 [2]: > 10 µM

SMILES: CN(C)c1ccc(/C=C2\SC(=O)NC2=O)cc1
inhibition [1]: < 50%
IC50 [2]: > 10 µM

SMILES: O=C1NC(=O)/C(=C/c2c(-c3ccccc3)[nH]c3ccccc23)S1
inhibition [1]: > 50%
IC50 [2]: 6.03 µM

SMILES: O=C1NC(=O)/C(=C/c2c3ccccc3cc3ccccc23)S1
inhibition [1]: < 50%
IC50 [2]: > 10 µM

SMILES: O=C1NC(=O)/C(=C/c2ccc3c(c2)OCCO3)S1
inhibition [1]: > 50%
IC50 [2]: 7.01 µM

SMILES: O=C1NC(=O)/C(=C/c2cc3ccccc3s2)S1
Activity [17]: Toxic
inhibition [1]: > 50%
Papp at 2.5 h [8]: > 3.07 ×10⁻⁶ cm/s
Activity [10]: Non-Toxic
IC50 [2]: 7.47 µM

SMILES: CCc1ccc(CCOc2ccc(CC3SC(=O)NC3=O)cc2)nc1 (stereo not given) [PIOGLITAZONE]
Activity [16]: Dose-dependent effect
Activity [17]: Toxic

SMILES: O=C1NC(=O)/C(=C/c2ccco2)S1
inhibition [1]: < 50%
IC50 [2]: > 10 µM

SMILES: O=C1NC(=O)/C(=C/c2ccccn2)S1
inhibition [1]: < 50%
IC50 [2]: > 10 µM

SMILES: O=C1NC(=O)/C(=C/c2cccs2)S1
inhibition [1]: > 50%
IC50 [2]: 7.99 µM

SMILES: O=C1NC(=O)/C(=C/c2cccnc2)S1
inhibition [1]: > 50%
IC50 [2]: 8.75 µM

— ChEMBL document CHEMBL4145680, “Tau-Centric Multitarget Approach for Alzheimer's Disease: Development of First-in-Class Dual Glycogen Synthase Kinase 3β and Tau-Aggregation Inhibitors” (J Med Chem, 2018)
